Data set [1] in a line: Cmax in Beagle dog at 3 mg/kg, po. Type of data set: ADME, organism-based, Canis lupus familiaris. More on the design: dose 3 mg/kg, route oral. The settings on record: in vivo. A digest of the protocol: (§1)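 Animals were acclimatized (rats >1 week, dogs and monkeys >3 weeks) at 21–25 °C and 45–65% humidity, and were not fasted. Dosing was iv or oral to groups of three. Venous blood was sampled predose and at 5, 15 and 30 min and 1–24 h into heparin. Plasma was spun at 3000 rpm for 15 min at 4 °C and analysed by LC-MS (APCI/ESI positive, SIM/SRM). Values are mean ± SD, n=3.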

Data set [2] can be described thus: AUC in Sprague-Dawley rat at 10 mg/kg, po. Type of data set: ADME, organism-based. More on the design: dose 10 mg/kg, route oral. The settings on record: plasma. The gist of the method: (§2)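 Compound given iv or po to non-fasted groups of three animals (acclimatized ≥1 week rats, ≥3 weeks dogs; fed standard diets, 21–25 °C). Venous blood at predose, 5, 15, 30 min, 1, 2, 4, 6, 8, 10, 24 h into heparinized tubes; plasma by centrifugation (3000 rpm, 15 min, 4 °C); drug measured by LC-MS (APCI or ESI positive, SIM/SRM). Values mean ± SD, n = 3.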

A short description of data set [3]: Tmax in Sprague-Dawley rat at 10 mg/kg, po. Type of data set: ADME, organism-based. The arrangement: dose 10 mg/kg, route oral. The settings on record: in vivo. The gist of the method: as §1
A short description of data set [4]: Half life in cynomolgus monkey at 1 mg/kg, po. More on the design: dose 1 mg/kg, route oral. Type of data set: ADME, organism-based, Macaca fascicularis. The settings on record: in vivo. The gist of the method: (§3)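 Compound given iv or orally to non-fasted animals, groups of three; dogs and monkeys acclimatised over 3 weeks at 21–25 °C, 45–65% humidity. Venous blood drawn into heparinised tubes before dosing and at 5, 15, 30 min and 1, 2, 4, 6, 8, 10, 24 h; plasma by centrifugation (3000 rpm, 15 min, 4 °C), drug quantified by HPLC-MS in SIM or SRM mode; mean ± SD, n = 3.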

Data set [5] can be described thus: Cmax in Sprague-Dawley rat at 10 mg/kg, po. More on the design: dose 10 mg/kg, route oral. Type of data set: ADME, organism-based. The settings on record: in vivo. The gist of the method: as §1
The nature of data set [6]: Cmax in cynomolgus monkey at 1 mg/kg, po. Type of data set: ADME, organism-based, Macaca fascicularis. More on the design: dose 1 mg/kg, route oral. The settings on record: in vivo. A digest of the protocol:
as §3

Data set [7] is described as follows: AUC in Beagle dog at 3 mg/kg, po. Type of data set: ADME, organism-based, Canis lupus familiaris. The arrangement: dose 3 mg/kg, route oral. The settings on record: plasma. A digest of the protocol:
as §2

A short description of data set [8]: AUC in Beagle dog at 1 mg/kg, iv. Type of data set: ADME, organism-based, Canis lupus familiaris. The settings on record: plasma. The arrangement: dose 1 mg/kg, route intravenous. A digest of the protocol: as §2
Data set [9] in a line: Half life in Beagle dog at 1 mg/kg, iv. Type of data set: ADME, organism-based, Canis lupus familiaris. The arrangement: dose 1 mg/kg, route intravenous. The settings on record: in vivo. The gist of the method: as §3
Data set [10] can be described thus: Half life in Sprague-Dawley rat at 3 mg/kg, iv. Type of data set: ADME, organism-based. More on the design: dose 3 mg/kg, route intravenous. The settings on record: in vivo. The gist of the method: as §1
A short description of data set [11]: Oral bioavailability in Beagle dog at 3 mg/kg. Type of data set: ADME, organism-based, Canis lupus familiaris. The settings on record: in vivo. The gist of the method: as §1
The nature of data set [12]: Oral bioavailability in Sprague-Dawley rat at 10 mg/kg. Type of data set: ADME, organism-based. The settings on record: in vivo. A digest of the protocol:
as §1

Data set [13] can be described thus: AUC in cynomolgus monkey at 1 mg/kg, po. More on the design: dose 1 mg/kg, route oral. The settings on record: plasma. Type of data set: ADME, organism-based, Macaca fascicularis. The gist of the method:
as §1

Data set [14] can be described thus: AUC in Sprague-Dawley rat at 3 mg/kg, iv. Type of data set: ADME, organism-based. The arrangement: dose 3 mg/kg, route intravenous. The settings on record: plasma. The gist of the method:
as §2

The test system of the next data set is Plasma. The data set can be described thus: Inhibition of ADP-induced platelet aggregation in human platelet rich plasma.
Data set [15] can be described thus: Tmax in Beagle dog at 3 mg/kg, po. Type of data set: ADME, organism-based, Canis lupus familiaris. More on the design: dose 3 mg/kg, route oral. The settings on record: in vivo. The gist of the method:
as §1

Data set [16] is described as follows: Half life in Sprague-Dawley rat at 10 mg/kg, po. Type of data set: ADME, organism-based. More on the design: dose 10 mg/kg, route oral. The settings on record: in vivo. A digest of the protocol:
as §1

Data set [17] can be described thus: Half life in Beagle dog at 3 mg/kg, po. More on the design: dose 3 mg/kg, route oral. Type of data set: ADME, organism-based, Canis lupus familiaris. The settings on record: in vivo. A digest of the protocol: as §1
Data set [18] can be described thus: Tmax in cynomolgus monkey at 1 mg/kg, po. Type of data set: ADME, organism-based, Macaca fascicularis. More on the design: dose 1 mg/kg, route oral. The settings on record: in vivo. A digest of the protocol:
as §3

The term Cmax denotes the maximum level reached in the sampled fluid or tissue. The term AUC denotes concentration integrated over time. Broadly, the Tmax is the time from dosing to the highest level. A word on the half-life: it is the time in which the quantity being followed falls by half. As a reminder, the IC50 is the concentration that gives 50% inhibition. As for `CC(C)N(CCCCOCC(=O)O)c1cnc(-c2ccccc2)c(-c2ccccc2)n1`, the peak concentration (Cmax) in data set [1] was 14900 ng/mL; in [5], 1900 ng/mL; in data set [6], 110 ng/mL. For the same compound, the exposure (AUC) in data set [2] worked out at 17700 ng·h/mL; in [7] it was 176000 ng·h/mL; in data set [8] it was 72500 ng·h/mL; in [13] it was 650 ng·h/mL; in [14], 5200 ng·h/mL. Besides, the Tmax was found to be 0.8 h in data set [3], 0.8 h in [15] and 2.3 h in data set [18]. Besides, the half-life in data set [4] was 5.6 h; in data set [9], 5.9 h; in data set [10], 4.9 h; in data set [16] it was 3.6 h; in data set [17] it was 6.2 h. The bioavailability in data set [11] was determined as 80%; in data set [12], 102%. In the data set with Plasma, this compound returned a concentration for half-maximal inhibition (IC50) of 200 nM.
In the data set on Plasma, `CN(CCc1cccc(OCC(=O)O)c1)c1cnc(-c2ccccc2)c(-c2ccccc2)n1` registered a half-inhibitory concentration (IC50) of 2000 nM.
Take `CC#CCC(C)[C@H](O)/C=C/[C@@H]1[C@H]2c3cccc(CCCC(=O)O)c3O[C@H]2C[C@H]1O` (stereo partly drawn) [BERAPROST SODIUM]: the midpoint of inhibition in the data set on Plasma, the IC50, lay at 17 nM.
Consider `CC#CCC(C)[C@H](O)/C=C/[C@@H]1[C@H]2C/C(=C/CCCC(=O)O)C[C@H]2C[C@H]1O` (stereo partly drawn) [ILOPROST], for which half-maximal inhibition in the data set with Plasma (IC50) was put at 5 nM.
Still for that read-out and setting: the figure for `CC(C)N(CCCCOCC(=O)NS(C)(=O)=O)c1cnc(-c2ccccc2)c(-c2ccccc2)n1` [SELEXIPAG] is 6400 nM.

The values above are taken from ChEMBL document CHEMBL1137448, “Structure-activity studies on diphenylpyrazine derivatives: a novel class of prostacyclin receptor agonists” (Bioorg Med Chem, 2007).
